Measured values as given in ChEMBL document CHEMBL1158680, “Chemical constituents and biological activities of the fruit of Zanthoxylum integrifoliolum” (1999).
Active and inactive are the calls of the source. The calls are words filed in the database; no cut-off is given here.

Columns and labels:
[1] = Antiplatelet activity against rabbit platelets assessed as inhibition of PAF-induced platelet aggregation at 100 ug/ml preincubated for 3 mins by turbidimetric method; format: functional, Oryctolagus cuniculus; design: scale not given: the % may be the effect or the level left
Procedure, shortened: (§1)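 Washed rabbit platelets were preincubated with test sample or 0.5% DMSO vehicle for 3 min at 37 °C. Inducers were thrombin 0.1 U/mL, arachidonic acid 100 μM, collagen 10 μg/mL or PAF 2 nM. Turbidimetric read-out took platelet suspension absorbance as 0% and platelet-free Tyrode's as 100% aggregation, measured at 6 min. Results are mean ± SEM with n per entry.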

[2] = (§2) Antiplatelet activity against rabbit platelets assessed as inhibition of arachidonic acid-induced platelet aggregation at 50 ug/ml preincubated for 3 mins by turbidimetric method; format: functional, Oryctolagus cuniculus; design: scale not given: the % may be the effect or the level left; procedure, shortened: as §1
[3] = (§3) Antiplatelet activity against rabbit platelets assessed as inhibition of collagen-induced platelet aggregation at 100 ug/ml preincubated for 3 mins by turbidimetric method; format: functional, Oryctolagus cuniculus; design: scale not given: the % may be the effect or the level left; procedure, shortened: as §1
[4] = Antiplatelet activity against rabbit platelets assessed as inhibition of arachidonic acid-induced platelet aggregation at 20 ug/ml preincubated for 3 mins by turbidimetric method; format: functional, Oryctolagus cuniculus; design: scale not given: the % may be the effect or the level left; procedure, shortened: as §1
Aorta [5] = assay: Vasorelaxation activity in rat aorta assessed as inhibition of norepinephrine-induced tonic contraction at 50 ug/ml preincubated for 15 mins relative to control; format: functional; design: scale not given: the % may be the effect or the level left
Procedure, shortened: (§4)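 Rat aorta was preincubated with test sample or 0.1% DMSO vehicle at 37 °C for 15 min. Contraction was then evoked with high K+ (80 mM) or norepinephrine (3 μM). Response is expressed as percent of control contraction, mean ± SEM, n = 3.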

[6] = Antiplatelet activity against rabbit platelets assessed as inhibition of thrombin-induced platelet aggregation at 50 ug/ml preincubated for 3 mins by turbidimetric method; format: functional, Oryctolagus cuniculus; design: scale not given: the % may be the effect or the level left; procedure, shortened: as §1
Aorta [7] = assay: Vasorelaxation activity in rat aorta assessed as inhibition of K+-induced contraction at 15 ug/ml preincubated for 15 mins relative to control; format: functional; design: scale not given: the % may be the effect or the level left; procedure, shortened: as §4
[8] = Antiplatelet activity against rabbit platelets assessed as inhibition of PAF-induced platelet aggregation at 20 ug/ml preincubated for 3 mins by turbidimetric method; format: functional, Oryctolagus cuniculus; design: scale not given: the % may be the effect or the level left; procedure, shortened: as §1
[9] = (§5) Antiplatelet activity against rabbit platelets assessed as inhibition of collagen-induced platelet aggregation at 50 ug/ml preincubated for 3 mins by turbidimetric method; format: functional, Oryctolagus cuniculus; design: scale not given: the % may be the effect or the level left; procedure, shortened: as §1
[10] = Antiplatelet activity against rabbit platelets assessed as inhibition of thrombin-induced platelet aggregation at 20 ug/ml preincubated for 3 mins by turbidimetric method; format: functional, Oryctolagus cuniculus; design: scale not given: the % may be the effect or the level left; procedure, shortened: as §1
[11] = Antiplatelet activity against rabbit platelets assessed as inhibition of collagen-induced platelet aggregation at 20 ug/ml preincubated for 3 mins by turbidimetric method; format: functional, Oryctolagus cuniculus; design: scale not given: the % may be the effect or the level left; procedure, shortened: as §1
Aorta [12] = assay: Vasorelaxation activity in rat aorta assessed as inhibition of norepinephrine-induced phasic contraction at 50 ug/ml preincubated for 15 mins relative to control; format: functional; design: scale not given: the % may be the effect or the level left; procedure, shortened: as §4
Aorta [13] = assay: Vasorelaxation activity in rat aorta assessed as inhibition of norepinephrine-induced tonic contraction at 15 ug/ml preincubated for 15 mins relative to control; format: functional; design: scale not given: the % may be the effect or the level left; procedure, shortened: as §4
[14] = (§6) Antiplatelet activity against rabbit platelets assessed as inhibition of arachidonic acid-induced platelet aggregation at 100 ug/ml preincubated for 3 mins by turbidimetric method; format: functional, Oryctolagus cuniculus; design: scale not given: the % may be the effect or the level left; procedure, shortened: as §1
Aorta [15] = assay: Vasorelaxation activity in rat aorta assessed as inhibition of norepinephrine-induced phasic contraction at 15 ug/ml preincubated for 15 mins relative to control; format: functional; design: scale not given: the % may be the effect or the level left; procedure, shortened: as §4
[16] = Antiplatelet activity against rabbit platelets assessed as inhibition of thrombin-induced platelet aggregation at 100 ug/ml preincubated for 3 mins by turbidimetric method; format: functional, Oryctolagus cuniculus; design: scale not given: the % may be the effect or the level left; procedure, shortened: as §1
Aorta [17] = assay: Vasorelaxation activity in rat aorta assessed as inhibition of K+-induced contraction at 50 ug/ml preincubated for 15 mins relative to control; format: functional; design: scale not given: the % may be the effect or the level left; procedure, shortened: as §4
[18] = Antiplatelet activity against rabbit platelets assessed as inhibition of PAF-induced platelet aggregation at 50 ug/ml preincubated for 3 mins by turbidimetric method; format: functional, Oryctolagus cuniculus; design: scale not given: the % may be the effect or the level left; procedure, shortened: as §1
Aorta [19] = assay: Vasorelaxation activity in rat aorta assessed as inhibition of K+-induced contraction at 5 ug/ml preincubated for 15 mins relative to control; format: functional; design: scale not given: the % may be the effect or the level left; procedure, shortened: as §4
[20] = Antiplatelet activity against rabbit platelets assessed as inhibition of arachidonic acid-induced platelet aggregation at 10 ug/ml preincubated for 3 mins by turbidimetric method; format: functional, Oryctolagus cuniculus; design: scale not given: the % may be the effect or the level left; procedure, shortened: as §1
[21] = Antiplatelet activity against rabbit platelets assessed as inhibition of arachidonic acid-induced platelet aggregation at 5 ug/ml preincubated for 3 mins by turbidimetric method; format: functional, Oryctolagus cuniculus; design: scale not given: the % may be the effect or the level left
Procedure, shortened: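 Washed rabbit platelet suspension preincubated with DMSO (0.5%, control) or sample at 37 °C for 3 min. Arachidonic acid (100 μM) then added. Turbidimetric read-out with platelet suspension as 0% and platelet-free Tyrode's solution as 100% aggregation. Percent aggregation read at 6 min. Means ± S.E.M. (n).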

[22] = Antiplatelet activity against rabbit platelets assessed as inhibition of PAF-induced platelet aggregation at 10 ug/ml preincubated for 3 mins by turbidimetric method; format: functional, Oryctolagus cuniculus; design: scale not given: the % may be the effect or the level left; procedure, shortened: as §1
Aorta [23] = assay: Vasorelaxation activity in rat aorta assessed as inhibition of K+-induced contraction at 1 ug/ml preincubated for 15 mins relative to control; format: functional; design: scale not given: the % may be the effect or the level left
Procedure, shortened: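 Rat aorta preincubated with sample or DMSO (0.1%, control) at 37 °C for 15 min. Contraction then induced by high potassium (K+, 80 mM). Response expressed as percentage of control contraction, given as means ± S.E.M. (n = 3).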

Aorta [24] = assay: Vasorelaxation activity in rat aorta assessed as inhibition of norepinephrine-induced tonic contraction at 100 ug/ml preincubated for 15 mins relative to control; format: functional; design: scale not given: the % may be the effect or the level left; procedure, shortened: as §4
Aorta [25] = assay: Vasorelaxation activity in rat aorta assessed as inhibition of K+-induced contraction at 30 ug/ml preincubated for 15 mins relative to control; format: functional; design: scale not given: the % may be the effect or the level left; procedure, shortened: as §4
Aorta [26] = assay: Vasorelaxation activity in rat aorta assessed as inhibition of norepinephrine-induced phasic contraction at 30 ug/ml preincubated for 15 mins relative to control; format: functional; design: scale not given: the % may be the effect or the level left; procedure, shortened: as §4
Aorta [27] = assay: Vasorelaxation activity in rat aorta assessed as inhibition of norepinephrine-induced phasic contraction at 100 ug/ml preincubated for 15 mins relative to control; format: functional; design: scale not given: the % may be the effect or the level left; procedure, shortened: as §4
Aorta [28] = assay: Vasorelaxation activity in rat aorta assessed as inhibition of K+-induced contraction at 100 ug/ml preincubated for 15 mins relative to control; format: functional; design: scale not given: the % may be the effect or the level left; procedure, shortened: as §4
Aorta [29] = assay: Vasorelaxation activity in rat aorta assessed as inhibition of norepinephrine-induced tonic contraction at 30 ug/ml preincubated for 15 mins relative to control; format: functional; design: scale not given: the % may be the effect or the level left; procedure, shortened: as §4
Platelet [30] = assay: as §3; format: functional; conditions: Oryctolagus cuniculus; procedure, shortened: as §1
Platelet [31] = assay: as §5; format: functional; conditions: Oryctolagus cuniculus; procedure, shortened: as §1
Platelet [32] = assay: as §2; format: functional; conditions: Oryctolagus cuniculus; procedure, shortened: as §1
Platelet [33] = assay: as §6; format: functional; conditions: Oryctolagus cuniculus; procedure, shortened: as §1

Row | SMILES | Activity [1] | Activity [2] | Activity [3] | Activity [4] | Activity (Aorta [5]) | Activity (Aorta [12]) | Activity [14] | Activity [16] | Activity (Aorta [17]) | Activity [20] | further results
1 | CCCCCCC(=O)CC/C=C/C=C/C(=O)NCC(C)C [LANYUAMIDE I] | 0% | 0% | 0% | 15.6% | 45.5% | 77.1% | 0% | 8.9% | 28.6% |  | Activity [6]: 75.7%; Activity (Aorta [7]): 47.6%; Activity [8]: 76%; Activity [9]: 0%; Activity [10]: 80.4%; Activity [11]: 2.7%; Activity (Aorta [13]): 77.1%; Activity (Aorta [15]): 100%; Activity [18]: 20%; Activity (Aorta [19]): 82%
2 | CC/C=C\C/C=C\CC/C=C/C=C/C(=O)NCC(C)(C)O | 38.4% | 0% | 0% | 4% |  |  | 0% | 89.2% |  | 27.8% | Activity [21]: 46.2%
3 | CCCCCCCCC/C=C/C=C/C(=O)NCC(C)(C)O [TETRAHYDROBUNGEANOOL] | 6.7% | 58.3% | 0% |  |  |  | 0% | 74% |  |  | Activity [18]: 82.7%
4 | COc1ccc(-c2oc3c(OC)c(OC)cc(OC(C)=O)c3c(=O)c2OC(C)=O)cc1 | 0% |  | 5.1% | 0% | 58.7% | 74.6% | 0% | 88.5% | 25.3% | 29% | Activity [22]: 78%; Activity (Aorta [7]): 57.1%; Activity [8]: 71.2%; Activity (Aorta [13]): 86.3%; Activity (Aorta [15]): 94.6%; Activity [21]: 51.1%; Activity [18]: 46.7%; Activity (Aorta [19]): 84.8%
5 | CC(=O)[C@H]1CC[C@H]2[C@@H]3CC=C4C[C@@H](O)CC[C@]4(C)[C@H]3CC[C@]12C [PREGNENOLONE] | 77% |  | 84.7% |  | 102.6% | 114.1% | 86.5% | 91.8% | 93.6% |  | 
6 | COc1cc2ccc(=O)oc2cc1O [SCOPOLETIN] | 78.2% |  | 80.9% |  | 81.6% | 91.9% | 80.5% | 89.8% | 88.4% |  | 
7 | COC(=O)C1=C(C)NC(C)=C(C(=O)OC)C1c1ccccc1[N+](=O)[O-] [NIFEDIPINE] |  |  |  |  |  |  |  |  |  |  | Activity (Aorta [23]): 0%
8 | COc1ccc(-c2oc3c(OC)c(O)cc(O)c3c(=O)c2O)cc1 [PRUDOMESTIN] | 73.3% |  | 58.1% | 0% |  |  | 0% | 87.5% |  | 64.5% | Activity (Aorta [24]): 46.7%; Activity (Aorta [25]): 83.4%; Activity (Aorta [26]): 100.6%; Activity (Aorta [27]): 20%; Activity (Aorta [28]): 36.7%; Activity (Aorta [29]): 97.8%
9 | COc1ccc2c(c1OC)CN1CCc3cc4c(cc3[C@@H]1C2)OCO4 [CANADINE] | 54.7% |  | 76.4% |  | 25.6% | 11.2% | 45.8% | 91.2% | 13.6% |  | Activity (Aorta [7]): 49.8%; Activity (Aorta [13]): 70%; Activity (Aorta [15]): 79.1%; Activity (Aorta [19]): 82.8%
10 | CC(=O)Oc1ccccc1C(=O)O [ASPIRIN] |  | 0% |  | 42.7% |  |  |  |  |  | 90.2% | Activity [6]: 92.1%; Activity [9]: 87.1%; Activity [18]: 90.1%
11 | COc1ccc(-c2oc3c(OC)c(OC)cc(O)c3c(=O)c2O)cc1 [TAMBULIN] | 78.6% |  | 64.9% |  |  |  | 73.3% | 81.1% |  |  | Activity (Aorta [24]): 98.6%; Activity (Aorta [27]): 100.2%; Activity (Aorta [28]): 104.7%
12 | CCCCCCCCCCCC(C)=O [2-TRIDECANONE] |  |  |  | 63.5% |  |  |  |  |  |  | Activity (Platelet [30]): inactive; Activity (Platelet [31]): inactive
13 | c1cc2c(cc1[C@H]1OC[C@H]3[C@@H]1CO[C@@H]3c1ccc3c(c1)OCO3)OCO2 [SESAMIN] |  |  |  | 82.3% |  |  |  |  |  |  | Activity (Platelet [32]): inactive; Activity (Platelet [30]): inactive; Activity [8]: 83.7%; Activity (Platelet [31]): inactive; Activity [10]: 87.8%; Activity [11]: 83.2%; Activity (Platelet [33]): inactive
14 | O=c1ccc2nccc3c4ccccc4n1c23 [CANTHIN-6-ONE] | 36.4% | 57.3% | 7.9% |  |  |  | 4.2% | 85.3% |  |  | 
15 | CC/C=C/C/C=C\CC/C=C/C=C/C(=O)NCC(C)(C)O | 38.4% | 0% | 0% | 4% |  |  | 0% | 89.2% |  | 27.8% | Activity [21]: 46.2%
